Data: ChEMBL document CHEMBL2046342, “Re-engineering aryl methylcarbamates to confer high selectivity for inhibition of Anopheles gambiae versus human acetylcholinesterase” (2012)
In brackets after ≈: the same amount, converted by molar mass.

Columns and labels:
[1] = target: Acetylcholinesterase (Homo sapiens) (UniProt P22303); experiment: Inhibition of human recombinant AChE after 6 mins by Ellman assay
Procedure, shortened: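 Recombinant human AChE was assayed by Ellman method for time-dependent inactivation at fixed inhibitor concentrations. Pseudo-first-order kobs was taken from ln(v/v0) vs incubation time. Three or more inhibitor levels gave kobs vs [I], and its linear slope gave apparent ki (mM⁻¹ min⁻¹). DMSO was held at 0.1% (v/v) final.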

[2] = tested on: Anopheles gambiae; experiment: Toxicity in Anopheles gambiae G3 assessed as mortality treated as tarsal contact using dried filter papers after 24 hrs; assay type: functional; details: G3, 24 h
[3] = tested on: Anopheles gambiae; experiment: Toxicity in anesthetized Anopheles gambiae G3 assessed as mortality treated as topical application assessed per mosquito after 24 hrs; assay type: functional
[4] = Selectivity ratio of Ki for Anopheles gambiae AChE to Ki for human recombinant AChE
Procedure, shortened: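 Ratio ki(Ag)/ki(h) of apparent second-order inactivation constants, both from Ellman-assay kobs vs [I] slopes using purified recombinant AgAChE and recombinant hAChE. Error in the ratio was computed by standard propagation of error.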

[5] = target: Acetylcholinesterase (Anopheles gambiae) (UniProt Q869C3); experiment: Inhibition of Anopheles gambiae AChE expressed in Escherichia coli after 6 mins by Ellman assay
Procedure, shortened: (§1)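 Time-dependent inactivation of recombinant AgAChE (purified to 2,500 ± 100 U/mg) monitored by Ellman assay. Residual velocity (v/v0) was measured against incubation time at fixed inhibitor levels, and kobs came from the ln(v/v0) vs t slope. kobs at three or more [I] was plotted against [I], and the linear slope gave apparent second-order ki (mM⁻¹ min⁻¹). Final DMSO was constant at 0.1% (v/v).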

[6] = target: Acetylcholinesterase (Anopheles gambiae) (UniProt Q869C3); experiment: Inhibition of Anopheles gambiae AChE; details: concentration not given here; procedure, shortened: as §1
[7] = Selectivity ratio of Torpedo californica AChE to human AChE
[8] = tested on: Anopheles gambiae; experiment: Toxicity in Anopheles gambiae G3 assessed as mortality at 250 ug/ml treated as tarsal contact using dried filter papers after 24 hrs; assay type: functional
Procedure, shortened: (§2)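 Tarsal contact assay. Filter papers were treated with ethanolic carbamate solutions and dried, and adult Anopheles gambiae were exposed for 1 h. Mortality was scored after 24 h. Concentrations refer to the solutions used to treat the papers.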

[9] = tested on: Anopheles gambiae; experiment: Toxicity in Anopheles gambiae G3 assessed as mortality at 1000 ug/ml treated as tarsal contact using dried filter papers after 24 hrs; assay type: functional; procedure, shortened: as §2
[10] = target: Acetylcholinesterase (Anopheles gambiae) (UniProt Q869C3); experiment: Inhibition of Anopheles gambiae AChE at 6 uM after 1 hr

Sequence of Acetylcholinesterase (Homo sapiens) (P22303 whole entry): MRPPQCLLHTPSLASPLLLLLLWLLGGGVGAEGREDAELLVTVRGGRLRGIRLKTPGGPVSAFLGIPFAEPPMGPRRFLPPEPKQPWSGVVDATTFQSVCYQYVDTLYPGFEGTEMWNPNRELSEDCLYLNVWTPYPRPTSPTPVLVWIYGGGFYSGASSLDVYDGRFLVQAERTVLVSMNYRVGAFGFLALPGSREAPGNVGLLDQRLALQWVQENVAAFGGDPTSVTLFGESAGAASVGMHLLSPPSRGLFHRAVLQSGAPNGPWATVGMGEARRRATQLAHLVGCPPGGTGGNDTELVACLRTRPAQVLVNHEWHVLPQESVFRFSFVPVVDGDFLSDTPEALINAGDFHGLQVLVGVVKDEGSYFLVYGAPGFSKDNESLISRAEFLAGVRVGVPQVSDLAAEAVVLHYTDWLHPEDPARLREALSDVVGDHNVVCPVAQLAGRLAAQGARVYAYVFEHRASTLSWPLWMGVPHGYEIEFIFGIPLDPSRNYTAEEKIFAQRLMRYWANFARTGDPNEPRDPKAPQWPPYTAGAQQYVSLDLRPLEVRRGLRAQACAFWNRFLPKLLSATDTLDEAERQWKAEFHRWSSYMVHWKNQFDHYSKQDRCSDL
Sequence of Acetylcholinesterase (Anopheles gambiae) (Q869C3 39-737 limits assumed): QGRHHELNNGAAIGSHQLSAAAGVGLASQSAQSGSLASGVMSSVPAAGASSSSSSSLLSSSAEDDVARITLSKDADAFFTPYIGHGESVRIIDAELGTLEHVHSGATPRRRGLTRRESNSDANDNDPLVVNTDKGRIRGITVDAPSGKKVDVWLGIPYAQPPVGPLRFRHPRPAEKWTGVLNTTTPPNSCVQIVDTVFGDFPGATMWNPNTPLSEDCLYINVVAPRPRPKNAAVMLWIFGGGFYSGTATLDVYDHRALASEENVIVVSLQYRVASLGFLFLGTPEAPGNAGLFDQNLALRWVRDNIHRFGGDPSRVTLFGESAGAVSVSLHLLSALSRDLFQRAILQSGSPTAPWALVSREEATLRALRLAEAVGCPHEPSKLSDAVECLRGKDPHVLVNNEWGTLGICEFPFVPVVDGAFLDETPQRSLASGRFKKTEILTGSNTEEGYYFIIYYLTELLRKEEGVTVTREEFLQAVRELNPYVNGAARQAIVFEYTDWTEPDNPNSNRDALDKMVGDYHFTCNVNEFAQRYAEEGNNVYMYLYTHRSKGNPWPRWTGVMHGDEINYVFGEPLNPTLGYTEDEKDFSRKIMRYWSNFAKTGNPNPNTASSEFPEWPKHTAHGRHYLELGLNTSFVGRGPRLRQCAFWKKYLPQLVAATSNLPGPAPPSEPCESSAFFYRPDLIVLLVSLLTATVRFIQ

Row | Compound | Kinact [1] | LC50 [2] | LD50 [3] | Ratio Ki [4] | apparent second-order inhibition rate constant ki [5] | inhibition [6] | Selectivity ratio [7] | Activity [8] | Activity [9] | inhibition [10]
1 | CNC(=O)Oc1cccc(C(C)(C)C)c1 | 126 mM⁻¹ min⁻¹ | 37 µg/mL (≈ 179 µM) | 4.5 ng | 12 | 1510 mM⁻¹ min⁻¹ |  |  |  |  | 
2 | C=C(C)CSc1ccccc1OC(=O)NC | 7.5 mM⁻¹ min⁻¹ | 317 µg/mL (≈ 1340 µM) | 12 ng | 55 | 414 mM⁻¹ min⁻¹ |  |  |  |  | 
3 | CNC(=O)Oc1ccccc1OCC(C)C | 0.65 mM⁻¹ min⁻¹ | 290 µg/mL (≈ 1300 µM) | 19 ng | 81 | 52.8 mM⁻¹ min⁻¹ |  |  |  |  | 
4 | CNC(=O)Oc1cccc(C(C)C)c1 | 383 mM⁻¹ min⁻¹ |  |  | 8.5 | 3270 mM⁻¹ min⁻¹ |  |  |  |  | 
5 | CCC(CC)COc1cccc(OC(=O)NC)c1 | 5 mM⁻¹ min⁻¹ |  |  | 5.8 | 28.8 mM⁻¹ min⁻¹ |  |  |  |  | 
6 | CNC(=O)Oc1cccc(CCC(C)C)c1 | 5.2 mM⁻¹ min⁻¹ | 342 µg/mL (≈ 1550 µM) |  | 53 | 272 mM⁻¹ min⁻¹ |  |  |  |  | 
7 | CCC(C)COc1ccccc1OC(=O)NC (racemic) | 0.58 mM⁻¹ min⁻¹ | 445 µg/mL (≈ 1880 µM) | 33 ng | 216 | 125 mM⁻¹ min⁻¹ |  |  |  |  | 
8 | CNC(=O)Oc1ccccc1C | 0.24 mM⁻¹ min⁻¹ |  |  | 5.4 | 1.31 mM⁻¹ min⁻¹ |  |  |  |  | 
9 | CNC(=O)Oc1cccc([Si](C)(C)C)c1 | 67.8 mM⁻¹ min⁻¹ |  |  | 9.6 | 648 mM⁻¹ min⁻¹ |  |  |  |  | 
10 | CNC(=O)Oc1ccccc1OCC1CCCC1 | 0.28 mM⁻¹ min⁻¹ |  |  | 36 | 9.8 mM⁻¹ min⁻¹ |  |  |  |  | 
11 | CNC(=O)Oc1cccc(C(C)(C)C(F)(F)F)c1 | 139 mM⁻¹ min⁻¹ | 61 µg/mL (≈ 233 µM) |  | 11 | 1580 mM⁻¹ min⁻¹ |  |  |  |  | 
12 | CNC(=O)Oc1cccc2c1OC(C)(C)C2 [CARBOFURAN] | 428 mM⁻¹ min⁻¹ | 16 µg/mL (≈ 72.3 µM) | 0.85 ng | 6.1 | 2620 mM⁻¹ min⁻¹ | 49% |  |  |  | 
13 | CNC(=O)Oc1cccc(CC(C)C)c1 | 5.5 mM⁻¹ min⁻¹ |  |  | 28 | 155 mM⁻¹ min⁻¹ |  |  |  |  | 
14 | CCC(C)(C)c1cccc(OC(=O)NC)c1 | 784 mM⁻¹ min⁻¹ | 115 µg/mL (≈ 520 µM) |  | 9.7 | 7600 mM⁻¹ min⁻¹ |  |  |  |  | 
15 | CCCc1cccc(OC(=O)NC)c1 | 63.7 mM⁻¹ min⁻¹ | 41 µg/mL (≈ 212 µM) |  | 14 | 881 mM⁻¹ min⁻¹ |  |  |  |  | 
16 | CCN(C)C(=O)Oc1cccc([C@H](C)N(C)C)c1 |  |  |  |  |  |  | 1500 |  |  | 
17 | C=C(C)COc1ccccc1OC(=O)NC | 0.74 mM⁻¹ min⁻¹ |  |  | 84 | 62.2 mM⁻¹ min⁻¹ |  |  |  |  | 
18 | CCC(C)(CC)c1cccc(OC(=O)NC)c1 | 553 mM⁻¹ min⁻¹ |  |  | 9.5 | 5280 mM⁻¹ min⁻¹ |  |  | 72% |  | 

Row | Compound | Kinact [1] | LC50 [2] | LD50 [3] | Ratio Ki [4] | apparent second-order inhibition rate constant ki [5] | inhibition [6] | Selectivity ratio [7] | Activity [8] | Activity [9] | inhibition [10]
19 | CNC(=O)Oc1ccccc1SC | 5.1 mM⁻¹ min⁻¹ |  |  | 14 | 68.9 mM⁻¹ min⁻¹ |  |  |  |  | 
20 | CNC(=O)Oc1ccccc1 | 0.2 mM⁻¹ min⁻¹ |  |  | 13 | 2.75 mM⁻¹ min⁻¹ |  |  |  |  | 
21 | CCC(C)(c1cccc(OC(=O)NC)c1)C(F)(F)F (racemic) | 375 mM⁻¹ min⁻¹ | 68 µg/mL (≈ 247 µM) |  | 8.7 | 3270 mM⁻¹ min⁻¹ |  |  |  |  | 
22 | CCC(CC)COc1ccccc1OC(=O)NC | 0.48 mM⁻¹ min⁻¹ |  | 81 ng | 530 | 255 mM⁻¹ min⁻¹ |  |  |  | 27% | 
23 | CNC(=O)Oc1ccccc1SCC(C)C | 6.5 mM⁻¹ min⁻¹ | 212 µg/mL (≈ 886 µM) | 10 ng | 81 | 526 mM⁻¹ min⁻¹ |  |  |  |  | 
24 | CCC(C)c1cccc(OC(=O)NC)c1 (racemic) | 1910 mM⁻¹ min⁻¹ | 31 µg/mL (≈ 150 µM) | 1.6 ng | 5.3 | 10000 mM⁻¹ min⁻¹ |  |  |  |  | 
25 | CNC(=O)Oc1cccc2c1OC(C)(C)O2 [BENDIOCARB] | 111 mM⁻¹ min⁻¹ | 16 µg/mL (≈ 71.7 µM) | 0.74 ng | 7.6 | 839 mM⁻¹ min⁻¹ | 49% |  |  |  | 
26 | CCCC(C)(C)c1cccc(OC(=O)NC)c1 | 1360 mM⁻¹ min⁻¹ | 236 µg/mL (≈ 1000 µM) |  | 4.9 | 6690 mM⁻¹ min⁻¹ |  |  |  |  | 
27 | C[N+](C)(C)CCCCCCCCCCCCCCCCCCSS(C)(=O)=O |  |  |  |  |  |  |  |  |  | > 95%
28 | CC[Si](C)(C)c1cccc(OC(=O)NC)c1 | 110 mM⁻¹ min⁻¹ | 169 µg/mL (≈ 712 µM) | 8 ng | 14 | 1510 mM⁻¹ min⁻¹ |  |  |  |  | 
29 | CNC(=O)Oc1ccccc1OC(C)C [PROPOXUR] | 17 mM⁻¹ min⁻¹ | 39 µg/mL (≈ 186 µM) | 3.2 ng | 16 | 266 mM⁻¹ min⁻¹ | 49% |  |  |  | 
30 | CCCCc1cccc(OC(=O)NC)c1 | 32.1 mM⁻¹ min⁻¹ | 237 µg/mL (≈ 1140 µM) |  | 23 | 741 mM⁻¹ min⁻¹ |  |  |  |  | 
31 | CNC(=O)Oc1cccc(C)c1 [METOLCARB] | 0.52 mM⁻¹ min⁻¹ | 712 µg/mL (≈ 4310 µM) |  | 33 | 17.2 mM⁻¹ min⁻¹ |  |  |  |  | 
32 | CNC(=O)Oc1cccc2ccccc12 |  |  |  |  |  | 49% |  |  |  | 
33 | CNC(=O)Oc1ccccc1OCC1CCCCC1 | 0.21 mM⁻¹ min⁻¹ |  |  | 2.3 | 0.48 mM⁻¹ min⁻¹ |  |  |  |  | 
34 | CCC(C)CSc1ccccc1OC(=O)NC (racemic) | 16.8 mM⁻¹ min⁻¹ |  |  | 48 | 806 mM⁻¹ min⁻¹ |  |  |  |  | 
35 | CCC(CC)CCc1ccccc1OC(=O)NC | 0.75 mM⁻¹ min⁻¹ |  |  | 100 | 75.3 mM⁻¹ min⁻¹ |  |  |  |  | 
36 | CCC(CC)CSc1ccccc1OC(=O)NC | 14.5 mM⁻¹ min⁻¹ |  | 10 ng | 130 | 1850 mM⁻¹ min⁻¹ |  |  |  | 27% | 
